RGS4 block – inhibitors of human RGS4; B-score at 10 µM; P49798; AID 463165; HEK293 M3R/RGS4 inducible, Fluo-4 calcium flux; hits give high values; triggered by carbachol at its EC20; 310,000 tested, 0.45% active;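 active = B-score, a plate-corrected calcium signal, over three deviations above library mean, with baseline fluorescence within five deviations of library mean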;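 note: RGS4 expression induced by doxycycline in cells with stable M3 receptor; B-score is computed from the integrated fluorescence ratio over baseline after carbachol; higher B-score means a larger calcium signal and so more RGS4 inhibition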
Target sequence (P49798 whole entry, looked up): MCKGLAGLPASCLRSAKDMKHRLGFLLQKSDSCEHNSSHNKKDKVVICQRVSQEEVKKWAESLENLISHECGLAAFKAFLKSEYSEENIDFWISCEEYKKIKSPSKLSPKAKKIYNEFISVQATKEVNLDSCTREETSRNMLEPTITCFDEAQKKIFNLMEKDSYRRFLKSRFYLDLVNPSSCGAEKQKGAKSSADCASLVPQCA
MrgX1 antagonist – blocks BAM8-22 activation of human MrgX1 receptor. MRGX1-HEK293 calcium flux, Fluo-4, BAM8-22 antagonism; hits give low values. B-score at 10 µM. 310,000 tested, 1.3% active. AID 588676;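 active = calcium-response B-score plate-corrected more than 3 library SD below zero, starting fluorescence within 5 deviations, no agonist response on first addition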;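 note: peak minus trough fluorescence over baseline after final BAM8-22 challenge near maximal dose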
Target sequence (Q96LB2 whole entry, looked up): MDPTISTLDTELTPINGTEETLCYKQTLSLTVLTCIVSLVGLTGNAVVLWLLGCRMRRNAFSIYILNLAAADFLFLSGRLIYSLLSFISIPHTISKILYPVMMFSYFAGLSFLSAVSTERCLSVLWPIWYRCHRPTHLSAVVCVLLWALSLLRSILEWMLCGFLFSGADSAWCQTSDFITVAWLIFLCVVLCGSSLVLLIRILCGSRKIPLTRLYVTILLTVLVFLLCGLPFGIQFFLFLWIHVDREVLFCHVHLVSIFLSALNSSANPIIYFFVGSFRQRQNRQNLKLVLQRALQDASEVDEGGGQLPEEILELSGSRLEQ
RGS4 act – potentiators or activators of RGS4 | HEK293 M3R/inducible RGS4, carbachol calcium flux Fluo4; hits give low values | B-score at 10 µM | 310,000 tested, 0.92% active;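 active = B-score of the integrated calcium signal more than 4 SD below the library mean, with starting fluorescence not abnormally high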;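 note: negative B-score means reduced calcium response which marks RGS4 activation or potentiation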
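Also added: carbachol at ECmax as muscarinic agonist stimulus; Assay system: HEK293 cells with stable M3R and inducible RGS4; Timing: overnight RGS4 induction, 30 min dye load 37 °C, 20 min compound RT; Measured by: Fluo4-AM (2 µM) calcium-flux fluorescence, kinetic read.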
MrgX1 allo act – allosterically activates human MrgX1 receptor signaling. B-score at 10 µM. 310,000 tested, 0.63% active. Q96LB2. MrgX1-HEK293, Fluo-4 calcium flux, FDSS; hits give high values;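 active = plate-corrected calcium response at least 3 library SD above typical, normal starting fluorescence, not activating the receptor alone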;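 note: compound read alongside a low EC10 to EC30 dose of BAM8-22 agonist; peak minus trough fluorescence over baseline measured at the second addition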
MrgX1 agonist – human MrgX1 receptor agonism, primary screen. B-score at 10 µM. 310,000 tested, 0.44% active. MrgX1-HEK293 cells, Fluo-4 calcium fluorescence, agonist mode; hits give high values;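 active = calcium response B-score plate-corrected fluorescence ratio at least 3 library SD, with starting fluorescence B-score inside 5 SD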
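Material – MrgX1-expressing HEK293 cells · Input – 15,000 cells seeded per well · Dosing – compound as first of three additions · Times – overnight seeding, then 1 h dark dye loading · Measured by – kinetic Fluo-4 NW fluorescence of intracellular calcium · Read-out – B-scored fluorescence response ratio · Benchmarks – positive and negative control wells on each plate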
KCC2 mod – KCC2 (human) Cl- transport modulation. Q9H2X9. KCC2 cells, thallium flux FluoZin-2 fluorescence. B-score of Tl+ flux slope (higher = more flux/activation; lower = inhibition) at 10 µM. 190,000 tested, 2.2% active. AID 1456;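 active = thallium flux slope and its plate-corrected score both differing from the plate sample mean at a set confidence after two filtering rounds, in either direction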;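 note: slope of fluorescence scaled to starting intensity during 10 to 20 s after thallium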
KCC2 secondary – confirmation of human KCC2 transport modulators. shares compounds with KCC2 mod. HEK293-KCC2, thallium flux, FluoZin2 fluorescence; hits give high values. normalised thallium flux (F/F0 slope) at 10 µM. 3,700 tested, 15% active;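 active = thallium flux slope above the same plate's solvent-only control mean plus 3 SD; inconclusive = the two replicate wells disagree; inactive = no significant difference from solvent-only control wells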
KCC2 bumet counter – thallium flux despite bumetanide block in KCC2 cells, secondary assay 3; shares compounds with KCC2 mod; HEK293-KCC2 + bumetanide/ouabain, thallium flux FluoZin2; hits give high values; normalized thallium flux at 10 µM; 3,700 tested, 49% active;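 active = thallium entry rate above the same plate's blocked-transporter control wells by more than 3 SD; inconclusive = the two repeat wells disagree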;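 note: raw slope of fluorescence over initial fluorescence between 10 and 20 s after thallium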
KCC2 secondary2 – confirmation of human KCC2 transport modulators; shares compounds with KCC2 mod; HEK293-KCC2, thallium flux FluoZin2 fluorescence; actives lie on both sides; F/F0 rise rate, 10–20 s post-thallium; normalized thallium flux at 10 µM; 3,700 tested, 23% active; AID 1715;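 active = thallium flux slope more than 3 SD above or below the plate's solvent-only control mean, mostly below; inconclusive = the two repeat wells disagreed; inactive = no significant shift from solvent-only controls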;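 note: raw slope with 0.1% DMSO as baseline and bumetanide as block control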
HEK counter1 – counter-screen for KCC2 modulators: effect in parental HEK293 cells. shares compounds with KCC2 mod. thallium flux FluoZin2, ouabain; baseline-ratio fluorescence slope, 10–20 s after thallium. thallium flux rate (normalised fluorescence) at 10 µM. 3,700 tested, 46% active;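 active = thallium flux rate significantly above the same plate's solvent-only control wells, beyond their mean plus 3 SD; inconclusive = the two replicate wells gave conflicting results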
KCC2 retest ouab – KCC2 (human) modulation, ouabain retest | shares compounds with KCC2 mod | HEK293-KCC2, thallium flux FluoZin2 fluorescence; bidirectional: low = inhibitor, high = activator | raw Tl+ flux slope (below DMSO = inhibition, above = activation) at 10 µM | 3,700 tested, 48% active | AID 1717;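 active = thallium flux slope beyond 3 SD from same-plate DMSO control mean in most replicates, usually higher, sometimes lower; inconclusive = repeat tests gave conflicting results; inactive = no significant difference from controls in most replicates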;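 note: slope of initial-normalized fluorescence between seconds 10 and 20 after thallium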
HEK293 Tl flux2 – parental HEK flux effect, counter-screen 2; shares compounds with KCC2 mod; HEK293 parental, thallium flux FluoZin-2 fluorescence slope; thallium flux slope at 10 µM; 3,700 tested, 33% active;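 active = thallium flux slope above the same plate's solvent-control mean plus 3 SD in both duplicate wells; inconclusive = duplicate wells that disagreed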;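 note: run without ouabain in cells lacking the KCC2 cotransporter; slope of fluorescence scaled to its starting value between 10 and 20 s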
RGS4 act valid – confirmation of RGS4 activators. HEK293 M3R/RGS4 inducible, carbachol calcium flux Fluo4. inhibition, % at 10 µM. 1,100 tested, 89% active. AID 602282. shares compounds with RGS4 act;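 active = inhibition above 3 SD of the buffer control wells, cut at about 41% in these data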;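 note: signal is the integrated peak-minus-minimum Fluo4 fluorescence over baseline ratio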
M3R Ca counter – activity in cells without induced RGS4 expression. AID 602283. HEK293 M3R non-induced RGS4, Fluo4 calcium flux; after carbachol challenge at its EC90. shares compounds with RGS4 act. inhibition, % at 10 µM. 1,100 tested, 82% active;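 active = inhibition exceeding 3 SD of buffer-only control wells, cut at about 26% in these data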;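 note: percent drop in integrated peak-minus-baseline over baseline Fluo4 ratio after carbachol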
MrgX1 ag reconf – human MrgX1 agonism, re-confirmation screen; shares compounds with MrgX1 agonist; MrgX1-HEK293, Fluo-4 calcium fluorescence, FDSS; activation, % at 10 µM; 600 tested, 78% active; AID 602412;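 active = calcium signal rise, corrected for plate position, at least 3 library SD high, with starting brightness within 5 such deviations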
MrgX1 PAM conf – human MrgX1 positive allosteric modulation, re-confirmation. shares compounds with MrgX1 allo act. MrgX1-HEK293, Fluo-4 calcium fluorescence, FDSS. 1,200 tested, 13% active. activation (ratio percentage), % at 10 µM;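 active = ratio at least 3 SD above the weak peptide control, stable starting fluorescence, no direct agonism earlier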;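 note: compound followed by low BAM8-22 agonist challenge near EC20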
MrgX1 antag conf – human MrgX1 receptor antagonism, re-confirmation screen; 2,300 tested, 19% active; MrgX1-HEK293, BAM8-22 calcium flux, Fluo-4; hits give low values; AID 602420; shares compounds with MrgX1 antagonist; remaining BAM8-22 calcium response % of control (hits give low values), % at 10 µM;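 active = remaining agonist calcium response no higher than 100% minus 3 SD of agonist-only control wells, with starting fluorescence near control levels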;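 note: agonist BAM8-22 given at a near maximal EC90 to ECmax level; peak minus minimum fluorescence divided by baseline after agonist addition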
HEK293 Ca flux – activity in parental HEK293 cells lacking MrgX1; 4,000 tested, 2% active; fluorescence ratio F(max-min)/F0 at 10 µM; Fluo-4 calcium fluorescence, FDSS; AID 624111; shares compounds with MrgX1 antagonist;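 active = duplicate-averaged calcium fluorescence ratio at least three times the standard deviation of buffer wells, a nonspecific response in parental cells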
HEK293 Ca counter – counter-screen for MrgX1 allosteric activators: effect in parental HEK293 cells; 4,000 tested, 0.4% active; AID 624114; shares compounds with MrgX1 antagonist; parental HEK293 calcium flux, Fluo-4 fluorescence ratio; hits give high values; fluorescence ratio F(max-min)/F0 at 10 µM;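 active = calcium fluorescence ratio, averaged over duplicates, at least 3 SD of the buffer-well ratio, meaning a nonspecific response in receptor-free cells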;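 note: untransfected parental HEK293 lacking MrgX1 used as counterscreen for MrgX1 allosteric activators; fluorescence change taken during the second addition on a kinetic imager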
HEK293 Ca cntr2 – MrgX1 activator counter-screen hit in parental HEK293 cells. fluorescence ratio F(max-min)/F0 at 10 µM. 4,000 tested, 8.7% active. Fluo-4 calcium fluorescence (FDSS); hits give high values. shares compounds with MrgX1 antagonist;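 active = calcium fluorescence ratio at least three times the spread of buffer wells, meaning a non-specific response in parental cells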
* hit, by the source's call; i = inactive; ? = inconclusive; · = no result given. Compounds with a hit are over-represented: about 4.7% of the library has one in this group of screens.

SMILES	RGS4 block	MrgX1 antagonist	RGS4 act	MrgX1 allo act	MrgX1 agonist	KCC2 mod	KCC2 secondary	KCC2 bumet counter	KCC2 secondary2	HEK counter1	KCC2 retest ouab	HEK293 Tl flux2	RGS4 act valid	M3R Ca counter	HEK293 Ca flux	HEK293 Ca counter	HEK293 Ca cntr2	others
COc1ccc(Nc2nc(NCC3CCCO3)c3ccccc3n2)c(OC)c1 (configuration not stated)	i	i	-7.7*	i	i	-0.34	·	·	·	·	·	·	38*	84*	·	·	·
COc1cccc(CN(C)C(=O)c2cc(COc3ccc4ncccc4c3)on2)c1	i	-6.6*	i	i	i	·	0.0071	0.0036	0.025*	?	0.014*	0.0099	·	·	i	i	i	MrgX1 antag conf=69%*
O=C(NNC(=S)NC(=O)c1ccco1)c1ccc(F)cc1	i	i	i	i	69*	60*	0.026*	0.063*	?	0.035*	0.043*	0.019*	·	·	i	i	47*	MrgX1 ag reconf=201%*
Cc1ccc(Cl)cc1N1CCN(C(=S)NCCc2ccccc2)CC1	i	i	-12*	i	i	0.074	·	·	·	·	·	·	94*	67*	·	·	·
Cc1nc2ccc3nc(NC(=O)C4COc5ccccc5O4)sc3c2s1 (configuration not stated)	i	i	i	8.1*	i	5.7*	0.0066	0.013*	0.031	0.011*	?	0.014*	·	·	i	i	i	MrgX1 PAM conf=7.8%*
COC(=O)c1cc(OC)c(OC)cc1NC(=S)N1CCCCC1	i	-6.8*	i	i	i	-3.9*	0.0062	0.005	0.031	0.0074	0.02	0.011	·	·	i	i	i	MrgX1 antag conf=i
Fc1cccc(Cc2noc(CN3CCN(C4CCc5ccccc5C4)CC3)n2)c1 (configuration not stated)	i	i	-7.7*	i	i	·	·	·	·	·	·	·	92*	89*	·	·	·
COc1ccc2cc(C(=O)N3CCC(Cc4ccccc4)CC3)[nH]c2c1	i	i	-7.9*	i	i	·	·	·	·	·	·	·	0	0	·	·	·
Cc1cc(NC(=S)Nc2cccc3ccccc23)n[nH]1	i	i	i	i	i	0.66	·	·	·	·	·	·	·	·	·	·	·
O=C(CCc1ccccc1)Nc1nc2n(n1)C(c1ccc(Cl)cc1)CC(=O)N2 (configuration not stated)	i	i	i	i	i	-0.074	·	·	·	·	·	·	·	·	·	·	·
COc1cccc(NC(=O)N2CCC(NC(=O)c3ccco3)CC2)c1	i	i	i	i	i	·	·	·	·	·	·	·	·	·	·	·	·
O=C(O)c1ccccc1NC(=S)NC(=O)c1sc2ccccc2c1Cl	i	i	i	i	i	-3.3	·	·	·	·	·	·	·	·	·	·	·
O=C(O)CNC(=O)C(c1ccccc1)c1ccccc1	i	i	i	i	i	0.6	·	·	·	·	·	·	·	·	·	·	·
COn1c(SC2CCCCC2)nc2ccccc2c1=O	i	i	i	29*	i	2.6*	?	0.014*	0.027	0.012*	?	0.0099	·	·	i	i	i	MrgX1 PAM conf=49%*
CN(C)CCCNC(=O)C(=O)NCC(c1cccs1)S(=O)(=O)c1ccc(F)cc1 (configuration not stated)	i	i	i	i	i	·	·	·	·	·	·	·	·	·	·	·	·
O=C(NCCc1cn2ccccc2n1)c1cc(COc2ccc3ncccc3c2)on1	i	i	i	8.9*	i	·	0.0076	0.0064	0.03	0.0074	?	0.0097	·	·	i	i	i	MrgX1 PAM conf=5.7%*
Cc1cccc(-c2n[nH]c(=S)n2Cc2ccccc2)c1	i	i	-8*	i	i	2.3	·	·	·	·	·	·	0	0	·	·	·
COc1c(C(=O)Nc2ccc(Cc3ccncc3)cc2)ccc2ccccc12	i	i	-13*	i	i	-2.9	·	·	·	·	·	·	92*	86*	·	·	·
COc1ccc(OC)c(NC(=O)C2CC2c2ccccc2)c1 (configuration not stated)	i	i	i	i	i	·	·	·	·	·	·	·	·	·	·	·	·
CCCCCCSc1cc(-c2nc3ccc(C)cn3c2NCc2ccccc2)ccc1OC	i	i	i	i	i	·	·	·	·	·	·	·	·	·	·	·	·

Assay outcomes deposited in PubChem by several laboratories.
